Results: ChEMBL document CHEMBL5678801, “A benzothiophene inhibitor of mitogen-activated protein kinase-activated protein kinase 2 inhibits tumor necrosis factor alpha production and has oral anti-inflammatory efficacy in acute and chronic models of inflammation” (J Pharmacol Exp Ther, 2010)

Assays:
[1] = Plasma protein binding in human; assay type: ADME, cell-free; settings: read-out: PPB (converted)
Outline: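 Binding to rat and human plasma was measured in vitro by ultracentrifugation.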

[2] = Inhibition of MK2 activity in LPS induced human U937 cells preincubated with compound for 1 hr followed by LPS induction and measured after 30 mins by Western blot analysis; assay type: functional, cell-based; settings: u-937
Outline: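 U937 cells were pretreated with compound for 1 h, then stimulated with LPS 100 ng/ml for 30 min at 37°C. Lysates were run on SDS-PAGE and Western blotted for p-Ser78-HSP27 and total HSP27, detected with fluorescent secondary antibodies and LiCor scanning. The phospho/total ratio was expressed against the LPS-only control. Single experiment repeated three times. 4-parameter fit.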

[3] = Inhibition of recombinant 6 his tagged N/C-terminal MSK1 (367 to 802 residues)/MSK2 (351 to 772 residues) (unknown origin) expressed in baculovirus infected Sf9 insect cells using KKKALSRQLSVAA as substrate incubated for 1 hr followed by substrate addition in presence of ATP; set-up: species or system Homo sapiens
Outline: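 MAPKAP family kinases were activated by p38α (1:50 molar, 250 μM ATP, 1 h, 30°C). Assays ran in 20 mM HEPES pH 7.5, 10 mM MgCl2, 1 mM DTT, 0.01% BSA, 0.0005% Tween-20, at MgATP fixed at each enzyme's Km(app). The 33P-labelled product peptide was separated by ion exchange. Duplicate experiments. MSK1 (367-802) and MSK2 (351-772) were N-terminal 6xHis constructs from Sf9 cells.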

[4] = Antiinflammatory activity in human Whole blood cell assessed as inhibition of LPS induced TNF alpha production preincubated for 1 hr followed by LPS stimulation and measured after 16 hrs by MSD analysis; assay type: functional, cell-based
[5] = biological target: MAP kinase-activated protein kinase 2 (Homo sapiens, UniProt P49137)
[6] = Inhibition of IL-8 production in LPS induced human Whole blood cell preincubated with compound for 1 hr followed by LPS induction and measured after 16 hrs; assay type: functional, cell-based
Outline: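 Human whole blood was stimulated ex vivo with LPS 100 ng/ml. Plasma cytokines were read by MSD 4-plex: TNFα at 4 h; IL-1β, IL-6 and IL-8 at 16 h. Data are means ±S.E.M. of two independent experiments in duplicate, three donors. IC50 by 4-parameter nonlinear regression.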

[7] = Cmax in chronic SCW-induced arthritis Lewis rat model plasma at ED80 concentration; assay type: ADME, cell-free
Outline: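 Female Lewis rats (125-140 g) received a single i.p. streptococcal cell wall injection. Animals showing the acute phase were pooled, 4-8 per group over three experiments. Dosing was oral gavage b.i.d., days 10-21, in methylcellulose-Tween-20 vehicle. Hind paw volume was read by displacement plethysmometer on day 21, as % inhibition of swelling. Plasma was sampled up to 11 h after the last dose, 3 rats per dose. ED values came from fitted curves.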

[8] = biological target: Cyclin-dependent kinase 1/cyclin B1 (Homo sapiens, UniProt P06493); test: Inhibition of CDK1/cycB (unknown origin); assay type: protein-complex assay
Outline: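 Kinase panel: 200 kinases were first screened at 1 μM inhibitor for percent inhibition. Those above 50% inhibition were then titrated for IC50. MgATP was fixed at the Km(app) determined for each enzyme.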

[9] = Inhibition of IL-1 beta production in LPS induced human PBMC cells preincubated with compound for 1 hr followed by LPS induction and measured after 16 hrs by MSD analysis; assay type: functional, cell-based
Outline: (§1)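 Human PBMCs were pretreated with compound for 1 h (<1% DMSO final), then stimulated with LPS 100 ng/ml at 37°C. Cytokines in culture media were read by MSD 4-plex: TNFα at 4 h; IL-1β, IL-6 and IL-8 at 16 h. Data are means ±S.E.M. of two independent experiments in duplicate, three donors. IC50 by 4-parameter nonlinear regression.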

[10] = Plasma concentration in po dosed LPS-induced Lewis rat model at ED80 concentration measured after 5.5 hrs of initial dose by LC-MS/MS analysis; assay type: ADME, organism-based
Outline: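 Male Lewis rats (225-250 g, 5 per group) were fasted 18 h, then dosed orally at 0.2-60 mg/kg as a suspension in 0.5% methylcellulose/0.025% Tween 20. LPS 1 mg/kg was given i.v. 4 h later. Blood was taken by cardiac puncture 90 min after LPS. Serum TNFα was read by ELISA and drug by LC-MS/MS, three independent experiments. 4-parameter fit. Unbound values were corrected with measured rat plasma protein binding.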

[11] = Inhibition of IL-8 production in LPS induced human PBMC cells preincubated with compound for 1 hr followed by LPS induction and measured after 16 hrs by MSD analysis; assay type: functional, cell-based; outline: as §1
[12] = Inhibition of TNF alpha production in LPS induced human PBMC cells preincubated with compound for 1 hr followed by LPS induction and measured after 16 hrs by MSD analysis; assay type: functional, cell-based
[13] = Cmax in Sprague-Dawley rat at 3 mg/kg, po measured upto 24 hrs by […] analysis; assay type: ADME, organism-based; settings: in vivo
Outline: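 Male Sprague-Dawley rats (275-300 g), carotid-catheterized and acclimated overnight. Dosing was i.v. at 1 mpk (n=2) in 70% saline/20% PEG-400/10% ethanol, or oral at 3 mpk (n=3) as a suspension in 0.5% HPMC/Tween. Plasma drug was measured by LC-MS/MS. Cmax and Tmax were read from individual profiles. t½ came from the terminal log-linear slope and AUC by the linear trapezoidal rule. CL = dose/AUC0-∞, Vdss = CL×MRT, F = dose-normalized AUC po/iv.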

Sequence of MAP kinase-activated protein kinase 2 (P49137 whole entry, looked up): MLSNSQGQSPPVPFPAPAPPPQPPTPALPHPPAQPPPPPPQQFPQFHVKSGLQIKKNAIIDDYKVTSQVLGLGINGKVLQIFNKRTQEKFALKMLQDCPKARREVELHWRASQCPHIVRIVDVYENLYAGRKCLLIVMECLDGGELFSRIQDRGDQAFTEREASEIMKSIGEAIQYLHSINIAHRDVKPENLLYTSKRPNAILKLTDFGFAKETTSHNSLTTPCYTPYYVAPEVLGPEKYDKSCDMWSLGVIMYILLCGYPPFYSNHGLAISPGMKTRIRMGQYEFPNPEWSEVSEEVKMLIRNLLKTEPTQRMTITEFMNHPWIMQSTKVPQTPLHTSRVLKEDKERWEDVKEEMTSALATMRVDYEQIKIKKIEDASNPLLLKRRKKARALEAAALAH
Sequence of Cyclin-dependent kinase 1/cyclin B1 (P06493 whole entry): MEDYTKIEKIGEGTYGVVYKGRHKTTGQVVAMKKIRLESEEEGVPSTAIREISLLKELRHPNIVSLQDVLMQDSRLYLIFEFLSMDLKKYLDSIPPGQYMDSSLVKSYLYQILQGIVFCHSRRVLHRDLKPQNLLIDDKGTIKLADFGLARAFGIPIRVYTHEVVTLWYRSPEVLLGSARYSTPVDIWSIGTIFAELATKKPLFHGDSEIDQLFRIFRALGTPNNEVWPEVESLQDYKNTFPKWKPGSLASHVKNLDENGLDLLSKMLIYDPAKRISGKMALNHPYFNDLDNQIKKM
Sequence of Cyclin-dependent kinase 1/cyclin B1 (P14635 whole entry, further chain): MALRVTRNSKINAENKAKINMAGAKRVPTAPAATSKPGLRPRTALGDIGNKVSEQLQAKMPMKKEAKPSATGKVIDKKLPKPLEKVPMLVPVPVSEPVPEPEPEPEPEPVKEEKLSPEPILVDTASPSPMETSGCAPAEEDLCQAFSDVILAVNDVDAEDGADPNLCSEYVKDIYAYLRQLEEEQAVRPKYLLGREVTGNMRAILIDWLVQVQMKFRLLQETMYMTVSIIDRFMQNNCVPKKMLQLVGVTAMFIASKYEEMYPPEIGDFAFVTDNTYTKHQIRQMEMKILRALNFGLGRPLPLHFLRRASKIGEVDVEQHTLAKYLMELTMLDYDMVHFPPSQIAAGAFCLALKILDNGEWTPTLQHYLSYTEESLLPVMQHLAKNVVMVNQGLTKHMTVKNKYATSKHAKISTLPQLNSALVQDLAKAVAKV

fraction unbound [1]: 0.064 | IC50 [2]: 201 nM | IC50 [4]: 1380 nM | fIC50 [5]: 126 nM | IC50 [6]: > 25000 nM | Cmax [7]: 28 µM | IC50 [8]: 354 nM | IC50 [9]: 2780 nM | concentration at 5.5 h [10]: 4.2 µM | IC50 [11]: 2090 nM | IC50 [12]: 160 nM | Cmax [13]: 0.66 µM
SMILES: Cc1ccc(-c2ccc3c(ccc4sc5c(c43)NC[C@@H](C)NC5=O)n2)cn1
IC50 [3]: > 1000 nM
